According to ChEMBL document CHEMBL5620421, “2,6-Disubstituted 7-(naphthalen-2-ylmethyl)-7H-purines as a new class of potent antitubercular agents inhibiting DprE1” (Eur J Med Chem, 2023):
In brackets after ≈: the same amount, converted by molar mass.

Legend:
Assay type in all cases: functional
[1] = tested on: Mycobacterium kansasii; experiment: Antitubercular activity against Mycobacterium kansasii CNCTC My 235/80 assessed as inhibition of bacterial growth measured after 21 days of incubation by Sulas semisynthetic medium based assay; conditions: CNCTC My 235/80, 504 h, time 21 day
Method in brief: (§1)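 Micromethod in Sula's semisynthetic medium. MIC is the lowest concentration inhibiting >99% of the mycobacterial population. Isoniazid was the standard.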

[2] = tested on: Mycobacterium avium; experiment: Antitubercular activity against Mycobacterium avium CNCTC My 330/88 assessed as inhibition of bacterial growth measured after 14 days of incubation by Sulas semisynthetic medium based assay; conditions: CNCTC My 330/88, 336 h, time 14 day
Method in brief: (§2)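 M. avium was tested by the micromethod in Sula's semisynthetic medium. Compounds in DMSO at 1000 to 0.5 μmol/L. Incubation at 37 °C, read at 14 and 21 days. MIC is the lowest concentration giving >99% growth inhibition.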

[3] = tested on: Mycobacterium tuberculosis; experiment: Antitubercular activity against Mycobacterium tuberculosis CNCTC My 331/88 (H37Rv) assessed as inhibition of bacterial growth measured after 14 days of incubation by Sulas semisynthetic medium based assay; conditions: 336 h, time 14 day
Method in brief: (§3)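 Micromethod MIC in Sula's semisynthetic medium. MIC is the lowest concentration inhibiting >99% of the mycobacterial population. Isoniazid was the standard drug.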

[4] = tested on: Mycobacterium tuberculosis; experiment: Antitubercular activity against Mycobacterium tuberculosis CNCTC My 331/88 (H37Rv) assessed as inhibition of bacterial growth measured after 21 days of incubation by Sulas semisynthetic medium based assay; conditions: 504 h, time 21 day; method in brief: as §3
[5] = tested on: Mycobacterium kansasii; experiment: Antitubercular activity against Mycobacterium kansasii CNCTC My 235/80 assessed as inhibition of bacterial growth measured after 7 days of incubation by Sulas semisynthetic medium based assay; conditions: CNCTC My 235/80, 168 h, time 7 day; method in brief: as §1
[6] = tested on: Mycobacterium avium; experiment: Antitubercular activity against Mycobacterium avium CNCTC My 330/88 assessed as inhibition of bacterial growth measured after 21 days of incubation by Sulas semisynthetic medium based assay; conditions: CNCTC My 330/88, 504 h, time 21 day; method in brief: as §2
[7] = tested on: Mycobacterium kansasii; experiment: Antitubercular activity against Mycobacterium kansasii CNCTC My 235/80 assessed as inhibition of bacterial growth measured after 14 days of incubation by Sulas semisynthetic medium based assay; conditions: CNCTC My 235/80, 336 h, time 14 day; method in brief: as §1

Row | SMILES | MIC99 [1] [µM] | MIC99 [2] [µM] | MIC99 [3] [µM] | MIC99 [4] [µM] | MIC99 [5] [µM] | MIC99 [6] [µM] | MIC99 [7] [µM]
1 | CN(C)c1nc2ncn(Cc3ccc4ccccc4c3)c2c(=O)[nH]1 | > 500 | > 500 | > 500 | > 500 | > 500 | > 500 | > 500
2 | COCCNc1nc2ncn(Cc3ccc4ccccc4c3)c2c(=O)[nH]1 | > 500 | > 500 | > 500 | > 500 | > 500 | > 500 | > 500
3 | S=c1[nH]c(=S)c2c(ncn2Cc2ccc3ccccc3c2)[nH]1 | > 500 | > 500 | > 500 | > 500 | > 500 | > 500 | > 500
4 | CN1CCN(c2nc3ncn(Cc4ccc5ccccc5c4)c3c(=O)[nH]2)CC1 | 500 (≈ 187 µg/mL) | > 500 | 250 (≈ 93.6 µg/mL) | 500 (≈ 187 µg/mL) | 250 (≈ 93.6 µg/mL) | > 500 | 500 (≈ 187 µg/mL)
5 | O=c1[nH]c(NC2CCC2)nc2ncn(Cc3ccc4ccccc4c3)c12 | > 500 | > 500 | > 500 | > 500 | > 500 | > 500 | > 500
6 | O=c1[nH]c(N2CCOCC2)nc2c1ncn2Cc1ccc(Cl)cc1 | > 500 | > 500 | > 500 | > 500 | > 500 | > 500 | > 500
7 | CC(C)c1ccc(Cn2cnc3c(=O)[nH]c(N4CCOCC4)nc32)cc1 | > 250 | > 250 | 125 (≈ 44.2 µg/mL) | > 250 | > 250 | > 250 | > 250
8 | COc1ccc(Cn2cnc3c(=O)[nH]c(N4CCOCC4)nc32)cc1 | > 500 | > 500 | > 500 | > 500 | > 500 | > 500 | > 500
9 | O=c1[nH]c(N2CCOCC2)nc2ncn(-c3ccsc3)c12 |  | > 500 | > 500 | > 500 | > 500 | > 500 | > 500
10 | O=c1[nH]c(NCCO)nc2ncn(Cc3ccc4ccccc4c3)c12 | > 500 | > 500 | > 500 | > 500 | > 500 | > 500 | > 500
11 | Clc1ncnc2ncn(Cc3ccc4ccccc4c3)c12 | > 1000 | > 1000 | 125 (≈ 36.8 µg/mL) | 125 (≈ 36.8 µg/mL) | 1000 (≈ 295 µg/mL) | > 1000 | > 1000
12 | Cn1c(N2CCOCC2)nc2ncn(Cc3ccc4ccccc4c3)c2c1=O | > 500 | > 500 | 32 (≈ 12 µg/mL) | 64 (≈ 24 µg/mL) |  | > 500 | > 500
13 | c1ccc2cc(Cn3cnc4nc(N5CCOCC5)nc(N5CCOCC5)c43)ccc2c1 | 250 (≈ 108 µg/mL) | 250 (≈ 108 µg/mL) | 125 (≈ 53.8 µg/mL) | 125 (≈ 53.8 µg/mL) | 125 (≈ 53.8 µg/mL) | 500 (≈ 215 µg/mL) | 125 (≈ 53.8 µg/mL)
14 | COCCN(C)c1nc2ncn(Cc3ccc4ccccc4c3)c2c(=O)[nH]1 | > 500 | > 500 | > 500 | > 500 | > 500 | > 500 | > 500
15 | O=c1[nH]cnc2ncn(Cc3ccc4ccccc4c3)c12 | > 500 | > 500 | > 500 | > 500 | 125 (≈ 34.5 µg/mL) | > 500 | > 500
16 | O=c1[nH]c(N2CCOCC2)nc2ncn(Cc3ccc(Cl)cc3)c12 | > 500 | > 500 | > 500 | > 500 | 125 (≈ 43.2 µg/mL) | > 500 | 250 (≈ 86.4 µg/mL)
17 | c1ccc2cc(Cn3cnc4nc(N5CCOCC5)nc(NCc5ccncc5)c43)ccc2c1 | 64 (≈ 28.9 µg/mL) | 250 (≈ 113 µg/mL) | 8 (≈ 3.61 µg/mL) | 8 (≈ 3.61 µg/mL) | 64 (≈ 28.9 µg/mL) | 500 (≈ 226 µg/mL) | 64 (≈ 28.9 µg/mL)
18 | O=c1[nH]c(NC2CC2)nc2ncn(Cc3ccc4ccccc4c3)c12 | > 500 | > 500 | > 500 | > 500 | > 500 | > 500 | > 500
19 | COc1cccc(Cn2cnc3nc(N4CCOCC4)[nH]c(=O)c32)c1 | > 500 |  | 500 (≈ 171 µg/mL) | > 500 | > 500 | > 500 | > 500
20 | O=c1[nH]c(N2CCOCC2)nc2c1ncn2Cc1ccc(Cl)c(Cl)c1 | > 250 | > 250 | > 250 | > 250 | > 250 | > 250 | > 250
21 | CN(C)CCNc1nc(N2CCOCC2)nc2ncn(Cc3ccc4ccccc4c3)c12 | 125 (≈ 53.9 µg/mL) | 500 (≈ 216 µg/mL) | 32 (≈ 13.8 µg/mL) | 64 (≈ 27.6 µg/mL) | 64 (≈ 27.6 µg/mL) | 500 (≈ 216 µg/mL) | 125 (≈ 53.9 µg/mL)
22 | S=c1[nH]cnc2ncn(Cc3ccc4ccccc4c3)c12 | > 500 | > 500 | > 500 | > 500 | > 500 | > 500 | > 500
23 | COc1ccc(Cn2cnc3nc(N4CCOCC4)[nH]c(=O)c32)cc1 | > 500 | > 500 | 32 (≈ 10.9 µg/mL) | 64 (≈ 21.8 µg/mL) |  | > 500 | > 500
24 | COc1cccc(Cn2cnc3c(=O)[nH]c(N4CCOCC4)nc32)c1 | > 500 | > 500 | > 500 | > 500 | > 500 | > 500 | > 500
25 | O=c1[nH]c(N2CCOCC2)nc2ncn(Cc3cccc4ccccc34)c12 | > 500 | > 500 | > 500 | > 500 | > 500 | > 500 | > 500
26 | O=c1[nH]c(N2CCOCC2)nc2c1ncn2Cc1ccc2ccccc2c1 | > 250 | > 250 | > 250 | > 250 | > 250 | > 250 | > 250
27 | O=c1[nH]c(N2CCOCC2)nc2ncn(-c3cccc4c3sc3ccccc34)c12 | > 250 | > 250 | > 250 | > 250 | > 250 | > 250 | > 250
